# Source: PubChem
# H69AR inhibit: blocks growth of human H69AR lung tumor cells. H69AR lung tumor viability, ATP luminescence, 72 h; stronger effect = lower value. viability, % at 10 µM. 6% of 85,000 active. AID 598;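 active = viability at or below 40%; inactive = viability above 40%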;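 also: multidrug resistant small cell line overexpressing MRP-1 efflux transporter; 100% = mean luminescence of untreated control wells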
# HUVEC inhibit: human endothelial cell proliferation inhibition | HUVEC proliferation, CellTiter-Glo luminescence, 72 h; stronger effect = lower value | viability, % at 10 µM (by protocol) | 1.1% of 86,000 active | AID 648;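 active = viability at or below 30%; inactive = viability above 30%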;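 also: 100% = median luminescence of DMSO-only cell control wells on each plate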
# Lung fibro prol: blocks proliferation of human lung fibroblasts. 1.1% of 85,000 active. AID 719. LL 47 human lung fibroblast viability, ATP luminescence; stronger effect = lower value. viability, % at 10 µM;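 active = viability at or below 50% in the single dose screen; inactive = viability above 50%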;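 also: compound exposure lasted 72 h before the ATP readout; 100% = median luminescence of untreated cell-only wells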
#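 Material: human LL 47 lung fibroblast cells; quantity: 1,150 cells/well; medium: IMEM plus 15% FBS; doses: 0.1% DMSO in all compound wells; timing: overnight attachment after seeding, then 72 h compound exposure at 37 °C; detection: CellTiter-Glo luminescence; measure: % viability of median cell-only signal; controls: cell-only wells, no compound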
# bCat KO growth: beta-catenin-lacking colon tumor cell growth suppression. viability, % at 10 µM. AID 818. HCT116 beta-catenin knockout viability, CellTiter-Glo, 60 h; stronger effect = lower value. 1.5% of 140,000 active;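 active = viability at or under a set limit, the compound median less 4 SD, cut at about 6% in these data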;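 also: 0% = Hyamine 1622 control at 20 µM and 100% = untreated cell control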
# PTEN del growth: suppresses growth of cells with PTEN deletion; HCT116 PTEN-null viability, CellTiter-Glo, 60 h; stronger effect = lower value; viability, % at 10 µM; 1.2% of 140,000 active; AID 827;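 active = viability at or below a set limit, 4 SD under the median of all tested compounds, cut at about 3.7% in these data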;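 also: PTEN knockout HCT116 line with beta catenin targeted HCT116 as companion control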
# * marks the source's active call; other numbers are inactive results; nt = no result given. Many of the other results were omitted from the sample, so hits are more common in it than they were.
SMILES,H69AR inhibit,HUVEC inhibit,Lung fibro prol,bCat KO growth,PTEN del growth
CSc1c(SCc2ccccc2)cnn(-c2ccccc2)c1=O,nt,nt,nt,93,85
C=CCOc1ccc(C2OC34CCCCC3C(C#N)(C#N)C2(C#N)C(=N)O4)cc1 (stereo unspecified),13*,77,89,103,113
CCOC(=O)c1c(NC(=O)c2nn(CC)cc2Br)c(C#N)nn1-c1ccccc1,40*,81,93,85,84
CCOC(=O)c1ccc(-c2cc(C)no2)[nH]1,nt,nt,nt,79,80
c1ccc(CN2CCN(c3nc(-c4ccccc4)nc(-n4ccnc4)n3)CC2)cc1,80,65,84,65,65
O=C(c1ccccc1)c1c2c(cc3sc4ccccc4[n+]13)-c1cccc3cccc-2c13,nt,nt,nt,2.1*,2.3*
Oc1c(CN2CCCCC2)cc(Br)c2cccnc12,nt,nt,nt,1.7*,1.4*
COc1ccccc1C(=O)Nc1ccc(S(=O)(=O)N2CCc3ccccc32)cc1,95,107,107,83,79
COc1ccc(Cn2nnnc2CN(Cc2cc3cc(C)ccc3[nH]c2=O)C2CCCC2)cc1,51,78,89,66,54
O=C(CSc1nnc(-c2cccs2)o1)Nc1cccc(S(=O)(=O)N2CCCCC2)c1,nt,nt,nt,94,96
CC(C)(C)c1nc2c(Br)cc(Br)cc2c(=O)o1,nt,nt,nt,86,96
COc1ccc(CCN2C(=NC(=O)CCC(=O)O)SC3CS(=O)(=O)CC32)cc1 (stereo unspecified),92,96,110,107,113
CCOC(=O)c1c(C)[nH]c(C(=O)Cn2nnc(-c3ccccc3)n2)c1C,61,81,80,92,102
COc1ccc(/C=C2/CCc3ccccc3C2=O)cc1CN1CCOCC1,nt,nt,nt,21,32
CC(=O)Nc1ccc(/C=N/Nc2nc3ccccc3[nH]2)cc1,nt,nt,nt,16,36
O=C(/C=C/c1ccc(Br)cc1)c1ccco1,nt,nt,nt,1.0*,0.8*
O=C(NCCN1C(=O)S/C(=C\c2ccc(OC(F)F)cc2)C1=O)c1cnccn1,nt,nt,nt,21,23
CN1CCc2c(sc3nc(SCC(=O)N4CCOCC4)nc(N)c23)C1,89,98,96,88,91
O=C(CCl)N(c1ccccc1)c1c[nH]c2ccccc12,0.4*,6.9*,1.7*,1.9*,1.3*
Cc1ccc(-c2nn(-c3ccccc3)cc2CSC(=N)N)cc1,nt,nt,nt,1.1*,1.0*
COc1ccc(CNC(=O)CNS(=O)(=O)c2ccc(Cl)cc2)cc1,nt,nt,nt,93,99
CC(C)c1nc(SCC(=O)N2CCCc3ccccc32)c2c(=O)n(C)c(=O)n(C)c2n1,14*,57,84,11,9
Cn1cccc1-c1nc2ccc(NC(=O)c3ccc([N+](=O)[O-])cc3)cc2[nH]1,33*,90,92,70,84
Cc1nc2sccn2c(=O)c1Br,nt,nt,nt,87,92
COc1ccc(CNC(=O)CCSc2nc(-c3ccc4c(c3)OCO4)cc(C(F)(F)F)n2)cc1,33*,64,97,71,61
SMILES,H69AR inhibit,HUVEC inhibit,Lung fibro prol,bCat KO growth,PTEN del growth
COc1cc(C(=O)Nc2cccc(-c3nc4cc(C)ccc4o3)c2)cc(OC)c1OC,28*,57,94,76,73
N#CC1=C(N)Oc2cc(N)ccc2C1C1CCCCC1 (stereo unspecified),24*,58,58,29,25
COc1cccc(-n2nnc3c(=O)n(CC(=O)N4CCC(Cc5ccccc5)CC4)cnc32)c1,30*,75,94,66,68
O=C(N/N=C/c1ccc([N+](=O)[O-])s1)c1cccc(Br)c1,39*,30,2.6*,7,4
COc1ccc(-c2cc(C(F)(F)F)nc(N3CCN(c4ccc(F)cc4)CC3)n2)cc1OC,17*,68,94,99,102
COCCn1cc(C(=O)N2CCN(C)CC2)c2c3ccccc3n(C)c2c1=O,74,97,100,102,95
CCOC(=O)C1=C(CSCc2ccccc2)NC(=O)NC1c1cc(C)ccc1C (stereo unspecified),32*,94,98,53,49
CCOC(=O)c1cc(-c2ccccc2)sc1NC(=O)C(C)OC(=O)c1cccnc1Cl (stereo unspecified),nt,nt,nt,61,62
CNC(=S)N(Cc1ccc2c(c1)OCO2)C1CC(=O)N(c2ccc(F)cc2)C1=O (stereo unspecified),nt,nt,nt,86,89
Cc1ccccc1Nc1cccc2nonc12,nt,nt,nt,100,94
Cc1ccc(-n2c(SCC(=O)Nc3ccc4c(c3)OCCO4)nnc2-c2ccco2)cc1,14*,57,43*,91,92
CC(Sc1nnc(-c2cccs2)n1Cc1ccccc1)C(=O)NCc1ccc2c(c1)OCO2 (stereo unspecified),30*,79,87,79,74
COc1ccc(-c2nnc(Nc3nc4c(OC)cccc4s3)o2)cc1,62,2.9*,92,7,8
O=C(/C(=N/N=C/c1ccc(O)c(O)c1)c1ccccc1)c1ccccc1,nt,nt,nt,12,13
CC(C)c1ccc(C(=O)NCCCN(C)C)cc1,nt,nt,nt,96,98
Nc1nc(-c2ccccc2)cc(-c2ccccc2O)n1,42,17*,81,17,17
COc1ccc(-n2c(C)cc(/C=N/Nc3nnc(C)n3N)c2C)cc1,nt,nt,nt,91,80
Cc1c(Cl)cccc1Nc1nc(N)nc(CSc2nc3ccccc3s2)n1,nt,nt,nt,46,62
COc1cc(CC(CC(=O)O)CC(C)OCc2ccccc2)cc(OC)c1 (stereo unspecified),nt,nt,nt,93,101
CCCN(CCC)C(=O)CSc1nc2ccccc2c(=O)n1C1CCCC1,31*,103,91,69,66
CC(=O)N(CN1C(=O)c2ccccc2C1=O)c1ccc2c(c1)oc1ccccc12,nt,nt,nt,101,101
CC(C)(C)NC(=O)CCN(/N=C/c1ccc([N+](=O)[O-])o1)C1=NS(=O)(=O)c2ccccc21,nt,nt,nt,60,60
COC(=O)Nc1nc2c(s1)CCCC2,98,89,96,1.1*,1.0*
COc1cccc(-c2nnc(Nc3nc4c(F)cccc4s3)o2)c1,50,16*,87,71,73
Cc1noc(C)c1COc1cccc(C(=O)OCC(=O)N2CC(=O)Nc3ccccc32)c1,22*,60,59,19,19
SMILES,H69AR inhibit,HUVEC inhibit,Lung fibro prol,bCat KO growth,PTEN del growth
Cc1nn(-c2ccccc2)c(C)c1/C=N/NC(=O)c1ccccc1NS(=O)(=O)c1cccs1,nt,nt,nt,94,90
CCN(CC)CCNC(=O)Cc1nn(CC)c(=O)c2ccccc12,108,113,97,110,105
CCN(CC)CCNc1ccc(CO)c2sc3ccccc3c(=O)c12,nt,nt,nt,1.9*,1.9*
Oc1ccc2ccccc2c1N=Nc1ccccn1,nt,nt,nt,2.4*,2.6*
Cc1ccc(-n2c(SCC(=O)Nc3ccc4c(c3)OCO4)nnc2-c2cccs2)cc1,9.2*,67,33*,102,98
COc1ccccc1CC(=O)Nc1ccc(-c2noc(COc3ccc(Cl)c(C)c3)n2)cc1,30*,86,73,80,92
Cn1c(Cn2c(C(F)(F)F)nc3ccccc32)nc2ccccc21,92,92,91,99,107
